Assay outcomes (PubChem)
An excerpt weighted towards active compounds, which were near 2.2% of everything screened.
ERp5 inh: ERp5 (human) disulfide isomerase inhibition; Q15084; ERp5 insulin aggregation, absorbance 650 nm, 90 min; inhibition, % at 9.99 µM; 0.05% of 350,000 active; AID 651711;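 active means mean replicate inhibition above about 25%, with every replicate also reaching it, limit read from the data, passing the limit was not always enough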
HIV Env fusion: inhibitors of HIV Env-mediated cell fusion; HeLa-JRFL Env/CEM21 cell fusion, luciferase; inhibition, % at 12.3 µM; 1.1% of 360,000 active;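 active means mean replicate inhibition score of at least 50 and every replicate individually at or above 50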;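 further: 0% = plate neutral controls and 100% = maraviroc near 300 nM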
PDI turbidity: inhibitors of human protein disulfide isomerase. PDI insulin aggregation turbidity, A650, 90 min. inhibition, % at 10 µM. 0.052% of 350,000 active;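 active means mean inhibition across replicates of 30% or more, whatever share of single replicates reach that level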
Target sequence (P07237 whole entry, looked up): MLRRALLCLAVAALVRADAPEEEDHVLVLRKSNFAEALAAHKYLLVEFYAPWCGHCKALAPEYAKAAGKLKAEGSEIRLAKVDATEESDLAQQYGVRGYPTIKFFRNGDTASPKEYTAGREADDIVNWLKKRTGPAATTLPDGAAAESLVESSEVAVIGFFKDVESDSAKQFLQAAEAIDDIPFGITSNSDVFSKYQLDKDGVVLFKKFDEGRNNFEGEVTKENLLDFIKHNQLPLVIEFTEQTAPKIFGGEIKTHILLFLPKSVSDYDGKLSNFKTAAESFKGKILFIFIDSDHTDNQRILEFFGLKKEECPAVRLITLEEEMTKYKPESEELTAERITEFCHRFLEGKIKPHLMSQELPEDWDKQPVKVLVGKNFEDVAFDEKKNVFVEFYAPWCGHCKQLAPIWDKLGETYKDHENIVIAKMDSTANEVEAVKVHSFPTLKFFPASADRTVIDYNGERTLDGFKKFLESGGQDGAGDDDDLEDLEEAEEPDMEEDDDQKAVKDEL
PvdQ inh: blocks Pseudomonas aeruginosa PvdQ acylase activity; inhibition, % at 10 µM; 0.063% of 340,000 active; purified PvdQ acylase, fluorescence plate reader; AID 488965; in the data active means inhibition above about 30%, passing the limit was not always enough;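 further: 0% = vehicle neutral wells and 100% = reference inhibitor wells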
FN deposit inh: fibronectin deposition inhibition | inhibition, % at 12.6 µM | AID 743247 | 0.086% of 350,000 active | AH1F fibroblasts, Alexa488-fibronectin deposition fluorescence, overnight;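 active means mean inhibition across replicates of 30% or more, regardless of how many single replicates reach that level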;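 further: positive control wells lacked labelled fibronectin entirely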
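Material: AH1F fibroblast monolayer depositing Alexa488-labelled fibronectin into matrix / Amount: 10000 AH1F cells per well / Signal: fluorescence 485/525 nm / Medium: DMEM, 2% serum / Compound: single dose, pinned / Incubation: 1 h cell adhesion before compound, then overnight fibronectin incubation / Reagent: Alexa488-FN, 24 nM final / Read-out: inhibition of fibronectin deposition signal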
Ecoli rRNA inh: inhibitors of bacterial rRNA selective over humanized ribosomes | GFP signal change (wild-type ribosome), % (no concentration beside the values) | 1.6% of 350,000 active | E. coli WT GFP vs humanized-ribosome RFP mutants, fluorescence, 24 h; stronger effect = lower value; DMSO median 0, no signal -100 | AID 720706;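 active means significant combined selectivity score with lowered wild-type GFP, culture density cut under 30%, mutant RFP and density less affected; inactive means any of these conditions unmet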
Numbers without * were called inactive; nt = no result shown; [ ] = remark or other dose.

SMILES	ERp5 inh	HIV Env fusion	PDI turbidity	PvdQ inh	FN deposit inh	Ecoli rRNA inh
COc1ccc(OC)c(/C=C/C(=O)Oc2ccc(C(C)=O)cc2)c1	4	-12	12	1	18	-24*
O=C(O)c1cc(S(=O)(=O)N2CCN(C(c3ccccc3)c3ccccc3)CC2)ccc1Cl	0	18	5	-10	-30	-16*
COc1cccc(S(=O)(=O)N[C@@H]2CC[C@H](CC(=O)NCc3ccncc3)O[C@@H]2CO)c1	-3	56*[16.7 µM]	nt	nt	10	-2
Cc1ccc(N(NC(=O)C(O)(c2ccccc2)c2ccccc2)C(=O)CCl)cc1	nt	70*	1	-11	6	nt
COc1cc2c(cc1OC)C(c1ccc(-c3ccc(Cl)cc3Cl)o1)=NCC2	nt	98*	-20	-1	0	nt
C[C@@H]1CN([C@@H](C)CO)C(=O)Cc2cc(NC(=O)Nc3cccc4ccccc34)ccc2O[C@H]1CN(C)S(=O)(=O)c1ccccc1	-1	5[16.7 µM]	nt	nt	nt	-1
CC(=O)C1=C(O)C(=O)N(CCc2c[nH]c3ccccc23)C1c1ccc(O)cc1 (stereo unspecified)	nt	9	46*	-1	2	nt
O=C(NCc1ccco1)C1CCN(C(=O)c2cc3sccc3n2Cc2ccc(F)cc2)CC1	-2	nt	2	-8	nt	-29*
O=c1c2ccccc2nc(-c2ccco2)n1Cc1ccccc1	nt	-51	10	-9	6	nt
Cc1ccc(-c2csc(NC(=O)c3cccc(S(=O)(=O)N4CCN(C)CC4)c3)n2)cc1	nt	25	-2	5	2	nt
CCOC(=O)c1ccc(NC(=O)c2nc[nH]c2C(=O)NC)cc1	2	-1	-1	9	0	4
Fc1ccccc1CNCCC(Cc1ccccc1)c1ccc2c(c1)OCO2 (stereo unspecified)	5	-29	8	-2	6	-51*
CN(C)CCNc1oc(COc2ccc(-c3ccccc3)cc2)nc1C#N	4	nt	-4	-11	nt	-36*
O=C(C[C@@H]1CC[C@H]2[C@@H](COC[C@H](O)CN2C(=O)Nc2ccc(Cl)cc2)O1)NCc1ccncn1	-1	nt	nt	nt	-31	-6
COc1ccc(CN(C)C[C@@H]2OCCCC[C@@H](C)Oc3ccc(NC(=O)c4ccccc4)cc3C(=O)N([C@H](C)CO)C[C@H]2C)cc1	4	-10[16.7 µM]	nt	nt	nt	-1
O=C(CNC(=O)c1ccccc1F)N/N=C/c1cc(Br)ccc1OC(=O)/C=C/c1ccco1	nt	21	-5	1	12	nt
CN(C)c1cc[n+](CC(=O)c2ccc(-c3ccccc3)cc2)cc1	-4	64*	0	6	2	-15
COc1cc(F)ccc1-c1cc(C(=O)NCc2ccc(C(F)(F)F)cc2)[nH]n1	-1	-25	-1	nt	0	-16
CC=Cc1ccc2n(c1=O)C[C@H]1[C@H](CO)[C@@H](C(=O)NC3CCCC3)N(CC3CCCCC3)[C@@H]21 (mixture of isomers)	-13	nt	nt	nt	nt	-15
O=C(NC1CCS(=O)(=O)C1)c1cccc(Br)c1 (stereo unspecified)	-2	nt	1	41*	-3	2
CN(C)c1nccc(N(Cc2ccccc2)Cc2ccccc2)c1C#N	nt	nt	-1	-6	nt	nt
CN(C)CC(=O)N1[C@@H]2c3cccc(=O)n3C[C@@H]2[C@@H](CO)[C@@H]1C(=O)NCc1ccccc1F	-1	nt	nt	nt	nt	2
CCCn1nnnc1NCc1ccccc1F	0	5	11	-1	3	10
O=C(O)c1cccc(CSc2nc(-c3ccccc3)cc(C(F)(F)F)n2)c1	-10	-7	-12	-22	-4	-56
CC(C)Cn1c(SCC(=O)NC2CC2)nc2ccccc21	6	95*	-1	nt	6	-5
SMILES	ERp5 inh	HIV Env fusion	PDI turbidity	PvdQ inh	FN deposit inh	Ecoli rRNA inh
COc1ccc(OC)c(/C=C/C(=O)c2ccc3c(c2)OCCO3)c1	-1	-17	-6	-8	4	-25*
Cn1nc(C(F)(F)F)c2cc(C(=O)Nc3ccc(C(F)(F)F)cc3)sc21	3	-4	-3	10	9	-39*
O=C(Nc1sc2c(c1C(=O)NCCCO)CCCC2)c1ccccc1	1	-64	-14	-11	8	-7
Cc1noc(C)c1COc1ccc(C(=O)Nc2ccccc2)cc1	8	-45	1	-6	-1	10
CNC(=O)C[C@H]1CC[C@H]2[C@@H](COc3ccc(NC(=O)NC4CCCC4)cc3C(=O)N2C)O1	3	5[16.7 µM]	nt	nt	-6	1
CN(C)C(=O)C[C@H]1C[C@@H]2c3cc(NS(=O)(=O)c4ccc(F)cc4)ccc3O[C@@H]2[C@@H](CO)O1	nt	90*[16.7 µM]	nt	nt	-20	-4
C=CCOC(=O)C1=C(C)Nc2nc3ccccc3n2C1c1ccncc1 (stereo unspecified)	nt	28	0	-20	2	nt
CN1CCN(C(=O)C[C@@H]2C[C@@H]3c4cc(NC(=O)C5CCOCC5)ccc4O[C@@H]3[C@H](CO)O2)CC1	37*	10[16.7 µM]	nt	nt	6	4
C[C@@H]1CN([C@H](C)CO)C(=O)Cc2cc(NS(=O)(=O)c3ccc(F)cc3)ccc2O[C@@H]1CN(C)Cc1ccc(C(F)(F)F)cc1	1	22[16.7 µM]	nt	nt	-7	-1
CO[C@H](CN(C)S(=O)(=O)c1ccc(C)cc1)[C@@H](C)CN(Cc1ccccc1Cl)[C@H](C)CO	-1	nt	nt	nt	3	-2
OCCNc1nc2nonc2nc1NCCO	2	-5	1	-8	5	6
N#Cc1ccc(CN2CCN(C(=O)CNC(=O)Cc3cccc4ccccc34)CC2)cc1	-1	71*	2	-7	3	-10
CN(C)C(=O)C[C@@H]1C[C@H]2c3cc(NS(C)(=O)=O)ccc3O[C@H]2[C@@H](CO)O1	93*	13[16.7 µM]	nt	nt	-4	2
COc1ccc2c3c([nH]c2c1)[C@@H](CO)N(C(=O)Nc1cccc(F)c1)CC31CN(S(=O)(=O)c2ccccc2)C1	nt	nt	nt	nt	nt	-3
Nn1cnc2c(c1=O)C1(CCCCC1)Cc1ccccc1-2	nt	32	-6	11	5	nt
COc1ccc(-c2cc(C(=O)N(C)Cc3ccc(F)cc3)c3ccccc3n2)cc1OC	3	16	4	4	11	-28*
O=C(O)/C=C/C(=O)Nc1nc(-c2ccc3ccccc3c2)cs1	-1	4	-24	-8	-10	-34*
